Bioassay records as filed in PubChem.
DAGLB inh: blocks human DAGLB lipase activity; AID 504411; HEK293T DAGLB membrane lysate, EnzChek fluorogenic substrate; inhibition, % at 5.17 µM; Q8NCG7; hit rate 0.059% among 340,000; in the data active = inhibition above about 34%;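 also: 0% = enzyme with vehicle and 100% = wells lacking enzyme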
OPRM1-OPRD1 inv: inverse agonist of human OPRM1-OPRD1 heterodimerization | P35372+P41143 | cell-based MOR-DOR heterodimer luminescence, inverse agonism | inhibition, % at 9.3 µM | hit rate 0.21% among 340,000 | AID 504357; in the data active = inhibition above about 22%, passing the limit was not always enough;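 also: 0% = cells with DMSO and 100% = wells without cells with DMSO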
OPRM1-OPRD1 ag: agonists of human mu-delta opioid receptor heterodimerization; cells, OPRM1-OPRD1 heterodimerization, luminescence; activation, % at 9.3 µM; hit rate 0.3% among 340,000; AID 504326; in the data active = activation above about 18%;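 also: 0% = vehicle-treated cells and 100% = reference agonist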
HTR5A ag ctr: activates human HTR5A in OPRM1-OPRD1 agonist counter-screen; P47898; HTR5A agonist assay, luminescence, cell-based; activation, % at 9.3 µM; hit rate 0.61% among 340,000; AID 504692; in the data active = activation mostly above about 9.5%, no sharp cut-off; inactive = mostly below about 7.6%;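 also: 0% = cells with vehicle only and 100% = reference agonist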
Arrestin-AP2 inh: inhibitors of human beta-arrestin and AP2 interaction; AID 504490; FITC-arrestin peptide / GST-AP2 beads, flow cytometry; AP2 beta2 appendage carries R879A mutation; hit rate 0.31% among 340,000; inhibition, % at 10 µM;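 active = inhibition above a set limit, near 3 SD of compounds lacking own fluorescence, cut at about 54% in these data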;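 also: plate controls were DMSO wells for no effect and 5 µM unlabelled arrestin peptide for full effect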
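Test system: GST-tagged AP2 beta2-adaptin appendage (R879A) on 4 µm glutathione beads; also added: fluorescein-tagged arrestin peptide at 50 nM final; timing: 12 min plus 1 h, RT; signal: flow cytometry, FL1 (488/535 nm); read-out: percent drop in bead-associated FITC signal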
HTR5A inv ag: inverse agonist of human HTR5A in OPRM1-OPRD1 counter-screen. P47898. HTR5A cell line, luminescence, inverse agonism. inhibition, % at 9.3 µM. hit rate 0.083% among 340,000. AID 504634; in the data active = inhibition mostly above about 23%, no sharp cut-off; inactive = mostly below about 18%;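 also: 0% = cells with DMSO and 100% = no-cell wells with DMSO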
Arr-AP2 CP1: human beta-arrestin and AP2 interaction inhibition, cherry pick; shares compounds with Arrestin-AP2 inh; GST-AP2 beads, FITC arrestin peptide binding, flow cytometry; GST-fused beta2-adaptin appendage, R879A mutant; inhibition, % at 10 µM; hit rate 2% among 1,300; AID 504908;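 active = inhibition above a set limit, roughly 3 SD of non-fluorescent compound noise, cut at about 38% in these data; inactive = inhibition at or below that limit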;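 also: loss of bead fluorescence from 50 nM FITC arrestin peptide bound to appendage; 0% = negative control wells and 100% = excess unlabelled arrestin peptide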
Target sequence (P63010 whole entry, looked up, the tested form may be a part, one chain of several): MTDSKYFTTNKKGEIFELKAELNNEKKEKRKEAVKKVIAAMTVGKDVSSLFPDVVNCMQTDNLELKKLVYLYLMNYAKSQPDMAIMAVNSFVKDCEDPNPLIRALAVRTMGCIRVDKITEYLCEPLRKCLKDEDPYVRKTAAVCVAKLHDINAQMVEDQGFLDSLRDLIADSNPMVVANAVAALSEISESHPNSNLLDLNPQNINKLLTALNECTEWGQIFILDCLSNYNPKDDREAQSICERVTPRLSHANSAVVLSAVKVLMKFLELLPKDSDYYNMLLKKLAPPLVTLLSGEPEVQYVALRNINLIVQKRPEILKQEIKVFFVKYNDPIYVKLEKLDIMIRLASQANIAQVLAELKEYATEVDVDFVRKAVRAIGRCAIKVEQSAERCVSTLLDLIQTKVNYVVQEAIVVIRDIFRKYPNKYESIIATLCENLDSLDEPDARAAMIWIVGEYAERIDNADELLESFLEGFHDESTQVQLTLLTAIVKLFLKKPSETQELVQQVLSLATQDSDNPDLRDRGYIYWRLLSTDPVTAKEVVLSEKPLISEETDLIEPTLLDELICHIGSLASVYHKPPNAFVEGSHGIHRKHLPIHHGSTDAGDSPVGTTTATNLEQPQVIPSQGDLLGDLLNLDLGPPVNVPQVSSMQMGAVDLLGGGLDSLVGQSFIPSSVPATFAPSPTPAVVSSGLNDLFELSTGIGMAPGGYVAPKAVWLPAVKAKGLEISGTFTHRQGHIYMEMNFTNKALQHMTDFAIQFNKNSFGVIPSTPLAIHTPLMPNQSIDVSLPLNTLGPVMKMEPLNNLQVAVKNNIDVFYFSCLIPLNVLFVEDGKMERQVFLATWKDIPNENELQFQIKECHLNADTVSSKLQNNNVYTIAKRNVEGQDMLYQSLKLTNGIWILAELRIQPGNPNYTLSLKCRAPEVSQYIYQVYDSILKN
GST-FITC bead: counter-screen for beta-arrestin AP2 inhibitors: GST-GSH bead binding; inhibition, % at 10 µM; hit rate 2% among 1,300; GST-fluorescein binding to GSH beads, fluorescence; AID 588338; shares compounds with Arrestin-AP2 inh;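 active = inhibition above 50%, about 3 SD of the inhibition seen with non-fluorescent compounds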;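 also: fluorescein maleimide labelled GST captured on 4 micron glutathione beads; higher means more loss of bead fluorescence from quenching or blocked binding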
* marks the source's active call; other numbers are inactive results; i = inactive; / = not tested or not shown. Sampled rows, rich in hits. Any-hit rate of the full collection: about 1.4%.

SMILES	DAGLB inh	OPRM1-OPRD1 inv	OPRM1-OPRD1 ag	HTR5A ag ctr	Arrestin-AP2 inh	HTR5A inv ag	Arr-AP2 CP1	GST-FITC bead
CCOc1cc(/C=C2\C(=N)N3N=C(S(=O)(=O)CC)SC3=NC2=O)ccc1OC(=O)c1ccco1	8	9	-2	-1	23	5	/	/
O=C(NCC1(N2CCCCC2)CCCCC1)c1cccc(S(=O)(=O)Nc2ccc(F)cc2)c1	3	9	-2	0	11	-2	-6	-4
C=CCOc1cccc(C(=O)/C=C2/C(=O)Nc3ccccc32)c1	1	11	-2	4	-8	-15	/	/
Cc1ccc2[nH]c(=O)c3cc(C(=O)N(C)c4ccc(C)c(C)c4)sc3c2c1	-1	3	-1	6	58*	-18	12	-6
COc1ccc(S(=O)(=O)Nc2ccc(S(=O)(=O)Nc3cc(C)nc(C)n3)cc2)cc1OC	2	2	0	3	6	-9	/	/
Cn1c(=O)n(C)c2cc(N3CCCC3)c(NC(=O)c3cccc(F)c3)cc21	4	11	-2	-1	-7	-12	25	-2
Cc1ccccc1-c1ccc2c(c1)O[C@@H](CN(C)C(=O)Nc1ccc(C(F)(F)F)cc1)[C@H](C)CN([C@@H](C)CO)S2(=O)=O	-5	/	/	/	/	/	/	/
COc1cc(NS(=O)(=O)c2ccc(-n3cccn3)cc2)cc(OC)c1	-2	/	/	/	/	/	/	/
CC1CCCC(C)N1C(=O)COC(=O)CSc1ccc([N+](=O)[O-])cc1 (stereo unspecified)	-2	1	0	-3	75*	-20	-6	-5
CCOC(=O)C1=C(COC(=O)CCOc2ccc(OC)cc2)NC(=O)NC1C (stereo unspecified)	1	6	-2	4	-9	-9	-1	-12
COc1cc(S(N)(=O)=O)c(OC)cc1N	-3	21	-4	-1	31	5	/	/
Cc1ccc(C(=O)NCC(=O)OCc2nc3ccsc3c(=O)[nH]2)cc1C	-6	/	/	/	/	/	/	/
CCOC(=O)c1c(NC(=O)CSc2n[nH]c(-c3ccco3)n2)sc(C)c1C	1	0	0	5	-4	-24	/	/
CCOC(=O)C1=C(COC(=O)CCc2ccc(F)cc2)NC(=O)NC1C (stereo unspecified)	0	17	-4	8	1	-2	3	-2
COc1ccc([C@H]2C[C@H](O)[C@@H](n3cc(-c4ccc(F)cc4)nn3)CN2C(=O)C2CCCCC2)cc1	-2	/	/	/	/	/	/	/
Nc1ccc(Nc2ccccc2)c(Cl)c1	6	2	0	12	71*	-21	1	8
CC1(C)Oc2ccc3ccc(=O)oc3c2/C(=C/N)C1=O	2	3	-1	0	0	-3	/	/
O=C(Nc1ccccc1C(=O)NC1CC1)c1ccc([N+](=O)[O-])o1	0	-57	9	1	53	-4	/	/
O=C(COC(=O)/C=C/c1cccc(C(F)(F)F)c1)Nc1cccc2ccccc12	1	-4	1	1	91*	-3	-11	-2
C[C@H](CO)N1C[C@H](C)[C@@H](CN(C)S(=O)(=O)c2ccc(F)cc2)Oc2ccc(NC(=O)Nc3ccccc3)cc2C1=O	-2	22	-4	-1	-5	4	/	/
Cc1cccc(C(=O)OCC(=O)c2c(N)n(CC(C)C)c(=O)n(C)c2=O)c1O	0	-29	4	2	-10	-6	-8	-5
Cc1ccc(NCc2cccc(B(O)O)c2)cc1	-3	8	-2	3	9	-10	/	/
COc1ccc(C(O)P(=O)(O)CCc2ccccc2)cc1 (stereo unspecified)	1	15	-3	6	62*	-15	8	-6
Cc1ccc(-n2cnc3c(=O)[nH]cnc32)cc1[N+](=O)[O-]	-1	23	-4	-2	9	7	/	/
Nc1nccc(SCc2ccccc2)n1	-4	6	-1	-3	-16	13	/	/
SMILES	DAGLB inh	OPRM1-OPRD1 inv	OPRM1-OPRD1 ag	HTR5A ag ctr	Arrestin-AP2 inh	HTR5A inv ag	Arr-AP2 CP1	GST-FITC bead
Cc1cc(NC(=O)c2cnn3c(C(F)(F)F)cc(-c4ccc(Br)cc4)nc23)no1	-3	23	-4	0	6	-3	-6	-7
Cc1cc(C)c(OCCNCc2ccccc2)c(C)c1	-7	-7	2	-2	-15	6	/	/
CN1C[C@@H]2[C@@H]3C(=O)N(Cc4ccccc4)C(=O)[C@@H]3[C@](Cc3ccccc3)(C1=O)N2C(=O)c1ccc(Cl)cc1	-1	9	-2	0	-9	1	/	/
O=C(OCc1nnc(-c2ccccc2)o1)c1ccc([N+](=O)[O-])s1	-2	-18	5	7	70*	-22	15	-4
Cc1c(Cl)cccc1NC(=O)Nc1ccc(C(N)=O)cc1	4	8	-2	5	104*	-7	0	5
COc1ccccc1-c1cccc([C@@H]2C[C@H]3[C@H](CON3C)CN2C(=O)C(C)(C)C)c1	-1	8	-2	-3	17	10	/	/
CSCC[C@H]1COC[C@@H](Cc2ccccc2)N1c1ccccc1	-15	/	/	/	/	/	/	/
Nc1ccccc1-c1nnc(SCc2ccccc2F)[nH]c1=O	8	-1	0	6	-1	-3	/	/
COc1cc(C(=O)Nn2cnnc2)ccc1OC(F)F	1	4	-1	1	54*	-3	-8	-3
N#Cc1ccc(CN(Nc2ccccc2)c2ccccc2)cc1	-8	/	/	/	/	/	/	/
Nc1ccc2cc3[nH]c4cc(N)ccc4c3nc2c1	i	-34	7	-4	6	16	/	/
Cc1ccc(S(=O)(=O)N2CCN(C(=O)C3CCN(c4ncnc5sc(C)c(C)c45)CC3)CC2)c(C)c1	0	3	-1	-4	-6	14	/	/
O=C(c1ccc2ncsc2c1)N1CCN(c2ccc(O)cc2)CC1	-2	4	-1	0	65*	-12	-9	-12
Cc1cccc2cc(CN(CC3CCCO3)C(=O)NC3CCCCC3)c(=O)[nH]c12 (stereo unspecified)	1	5	-1	1	-6	14	0	-4
CCOC(=O)N1CCN(S(=O)(=O)c2ccc(Cl)cc2)CC1	0	-8	2	1	66*	-2	-5	-6
O=[N+]([O-])c1cc2ccccc2c(O)c1O	14	/	/	/	/	/	/	/
CCOC(=O)C1=C(COC(=O)COc2ccc(Br)cc2)NC(=O)NC1C (stereo unspecified)	0	-1	0	3	-4	14	-5	-7
C#CCN(C[C@@H]1[C@@H](OC(=O)Nc2cccs2)[C@@H](OC(=O)Nc2cccs2)Cn2c(=O)n(CCCCCC)c(=O)n21)S(=O)(=O)c1ccc(C)cc1	-2	/	/	/	/	/	/	/
CC(OC(=O)C1CSC2(C)CCC(=O)N12)C(=O)Nc1cccc(C#N)c1 (stereo unspecified)	0	6	-1	2	1	-4	1	-5
O=C(CC1CC1)Nc1ccc2c(c1)[C@H]1C[C@H](CC(=O)N3CCc4ccccc4C3)O[C@@H](CO)[C@H]1O2	-1	/	/	/	/	/	/	/
